{"data": "Measurements collected from several papers", "KDR": "Vascular endothelial growth factor receptor 2 (KDR, Homo sapiens, UniProt P35968)", "PIP5K1A": "Phosphatidylinositol 4-phosphate 5-kinase type-1 alpha (PIP5K1A, Homo sapiens, UniProt Q99755)", "note": "Protocols differ between the studies behind these lines."}
{"SMILES": "COc1ccc2oc(-c3ccc4nc(N)oc4c3)c/c(=N\\c3ccccc3NC(=O)CCN)c2c1", "target": "Activin receptor type-1-like (ACVRL1, Homo sapiens, UniProt P37023)", "test": "binding", "setting": "1 µM", "endpoint": "remaining binding", "value": "106%"}
{"SMILES": "CC1=C(/C=C/C(C)=C/C=C/C(C)=C/C=C/C=C(C)/C=C/C=C(C)/C=C/C2=C(C)CCCC2(C)C)C(C)(C)CCC1", "target": "KDR", "test": "enzyme activity, inhibitor, TR-FRET", "setting": "40 µM", "endpoint": "inhibition", "value": "-6.3%"}
{"SMILES": "CC(C)c1ccc(Sc2ccc3nnc(C(F)(F)F)n3n2)cc1", "target": "Glutamate NMDA receptor; Grin1/Grin2a (Grin1/Grin2a, Rattus norvegicus, UniProt P35439+Q00959)", "test": "ion current, two-electrode voltage clamp", "setting": "30 µM, oocytes", "endpoint": "remaining activity", "value": "97%"}
{"SMILES": "COc1ccc(-c2cc(=O)c3c(O)cc(O[C@@H]4O[C@H](CO[C@@H]5O[C@@H](C)[C@H](O)[C@@H](O)[C@H]5O)[C@@H](O)[C@H](O)[C@H]4O)cc3o2)cc1O", "target": "KDR", "test": "enzyme activity, inhibitor, TR-FRET", "setting": "40 µM", "endpoint": "inhibition", "value": "51.5%"}
{"SMILES": "CC(=O)/C=C/C=C(C)/C=C/C1=C(C)CC(O)CC1(C)C (stereo in doubt)", "target": "D14 (Oryza sativa, UniProt Q10QA5)", "test": "thermal stability, DSF", "setting": "10 µM", "endpoint": "ΔTm", "value": "2.75 °C"}
{"SMILES": "CC(=O)ON=C1C=CC(=C(C#N)c2ccccc2)C=C1", "target": "Glycogen synthase kinase-3 beta (GSK3B, Homo sapiens, UniProt P49841)", "test": "enzyme activity, inhibitor, ADP detection", "setting": "20 µM", "endpoint": "activity vs control", "value": "82%"}
{"SMILES": "Cc1cc(O)c(-c2ccc([C@@H](C)CN(C)C)cc2)c2c1[nH]c(=O)c1sccc12", "target": "Serine/threonine-protein kinase Nek4 (NEK4, Homo sapiens, UniProt P51957)", "test": "enzyme activity, inhibitor", "setting": "0.1 µM", "endpoint": "inhibition", "value": "0.965%"}
{"SMILES": "CCCCC(=O)Nc1ccc(-c2ccc3ncn(CCC)c(=O)c3c2)cn1", "target": "Interleukin-1 receptor-associated kinase 3 (IRAK3, Homo sapiens, UniProt Q9Y616)", "test": "binding, competition with immobilised ligand", "setting": "0.5 µM", "endpoint": "remaining binding", "value": "99%"}
{"SMILES": "Cc1cc(S(=O)(=O)N[C@H]2CC[C@H](CN3CCN(c4ccc(C5CCC(=O)NC5=O)cc4F)CC3)CC2)ccc1Nc1ncc(C(F)(F)F)c(N2CCC[C@](C)(O)C2)n1 (stereo partly drawn)", "target": "PIP5K1A", "test": "binding, competition with immobilised ligand", "setting": "1 µM", "endpoint": "remaining binding", "value": "70%"}
{"SMILES": "C1=C/COCc2cc(ccc2OCCN2CCCC2)Nc2nccc(n2)-c2cccc(c2)COC/1", "target": "1-phosphatidylinositol 3-phosphate 5-kinase (PIKFYVE, Homo sapiens, UniProt Q9Y2I7)", "test": "cell-free assay", "setting": "0.1 µM", "endpoint": "remaining signal", "value": "17%"}
{"SMILES": "CNS(=O)(=O)c1ccc(Nc2ncc(C(F)(F)F)c(N3CCC[C@](C)(O)C3)n2)c(C)c1", "target": "PIP5K1A", "test": "binding, competition with immobilised ligand", "setting": "1 µM", "endpoint": "remaining binding", "value": "100%"}
{"SMILES": "CCN1/C(=C/C(C)=O)Sc2ccc(F)cc21", "target": "Vasopressin V1b receptor (AVPR1B, Homo sapiens, UniProt P47901)", "test": "ligand displacement, radioligand", "setting": "10 µM", "endpoint": "inhibition", "value": "2.63%"}
